The RNAGym collection of RNA variant scans (doi:10.1038/s41586-018-0170-7)

B1: tRNA (parent)
chain: GUUCCGUUGGCGUAAUGGUAACGCGUCUCCCUCCUAAGGAGAAGACUGCGGGUUCGAGUCCCGUACGGAACG

Variants of: B1
Assay: yeast fitness, log relative to wild type (ln ratio); higher = fitter; tRNA-Arg(CCU), competitive growth, 37 C, 1 M NaCl
Method in brief: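 Fitness is the natural log of each genotype's generations divided by the wild type's. Generations were derived as OD-scaled log2 output/input frequency from 125 bp paired-end Illumina counts, weighting replicates by inverse variance. Pools of the tRNA-Arg(CCU) variant library, on a HIS3 centromeric plasmid in BY4742 lacking the chromosomal gene, grew ~6.5 generations (~26.5 h) in SC-HIS 1M NaCl at 37 °C after 4 generations in SC-HIS at 30 °C.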

Row | Variant | yeast fitness (ln)
1 | GUUCCUUUGGCGUAAUGGUAACGCGUCUCCCUCCUAAGGAGAAGAUUGCGGGUUCGAGUCCCGUACGGGACG [G6U C46U A69G] | -0.397
2 | GUUCCUUUGGCGUAAUGGUAACGCGUCUCCCUCCUAAGGAGAAGACUGCGGGUUCGAGUCCCGUAAGGAUUG [G6U C66A A70U C71U] | -0.412
3 | GUUCCUUUGGCGUAAUGGUAACGCGUCUCCCUCCUAAGGAGAAGACUGCGGGUUCGAGUCCCGUAAGGGUUG [G6U C66A A69G A70U C71U] | -0.408
4 | GUUCCUUUGGCGUAAUGGUAACGCGUCUCCCUCCUAAGGAGAAGAUUGCGGGUUCGAGUCCCGUAAGGGUUG [G6U C46U C66A A69G A70U C71U] | -0.418
5 | GUUCCUUUGGCGUAAUGGUAACGCGUUUCCCUCCUAAGGAGAAGACUGCGGGUUCGAGUCCCGUACGGAAUG [G6U C27U C71U] | -0.222
6 | GUUCCUUUGGCGUAAUGGUAACGCGUCUCCCUCCUAAGGAGAAGACUGCGGGUUCGAGUCCCGUAUGGAAUG [G6U C66U C71U] | -0.639
7 | GUUCCUUUGGCGUAAUGGUAACGCGUUUCCCUCCUAAGGAGAAGACUGCGGGUUCGAGUCCCGUAUGGAUCG [G6U C27U C66U A70U] | -0.261
8 | GUUCCUUUGGCGUAAUGGUAACGCGUUUCCCUCCUAAGGAGAAGACUGCGGGUUCGAGUCCCGUAUGGAGCG [G6U C27U C66U A70G] | -0.288
9 | GUUCCUUUGGCGUAAUGGUAACGCGUUUCCCUCCUAAGGAGAAGACUGCGGGUUCGAGUCCCGUAUGGAGUG [G6U C27U C66U A70G C71U] | -0.37
10 | GUUCCUUUGGCGUAAUGGUAACGCGUCUCCCUCCUAAGGAGAAGAUUGCGGGUUCGAGUCCCGUAUGGAGUG [G6U C46U C66U A70G C71U] | -0.138
11 | GUUCCUUUGGCGUAAUGGUAACGCGUCUCCCUCCUAAGGAGAAGAUUGCGGGUUCGAGUCCCGUACGGGAUG [G6U C46U A69G C71U] | -0.194
12 | GUUCCUUUGGCGUAAUGGUAACGCGUCUCCCUCCUAAGGAGAAGACUGCGGGUUCGAGUCCCGUAUGGGUCG [G6U C66U A69G A70U] | -0.261
13 | GUUCCUUUGGCGUAAUGGUAACGCGUCUCCCUCCUAAGGAGAAGACUGCGGGUUCGAGUCCCGUAUGGGGCG [G6U C66U A69G A70G] | -0.271
14 | GUUCCUUUGGCGUAAUGGUAACGCGUCUCCCUCCUAAGGAGAAGAUUGCGGGUUCGAGUCCCGUACGGGGCG [G6U C46U A69G A70G] | -0.158
15 | GUUCCUUUGGCGUAAUGGUAACGCGUCUCCCUCCUAAGGAGAAGAUUGCGGGUUCGAGUCCCGUACGGGUCG [G6U C46U A69G A70U] | -0.204
16 | GUUCCUUUGGCGUAAUGGUAACGCGUCUCCCUCCUAAGGAGAAGAUUGCGGGUUCGAGUCCCGUACGGGGUG [G6U C46U A69G A70G C71U] | -0.253
17 | GUUCCUUUGGCGUAAUGGUAACGCGUCUCCCUCCUAAGGAGAAGAUUGCGGGUUCGAGUCCCGUACGGAACG [G6U C46U] | -0.0183
18 | GUUCCUUUGGCGUAAUGGUAACGCGUCUCCCUCCUAAGGAGAAGAUUGCGGGUUCGAGUCCCGUACGGAAUG [G6U C46U C71U] | -0.413
19 | GUUCCUUUGGCGUAAUGGUAACGCGUCUCCCUCCUAAGGAGAAGAUUGCGGGUUCGAGUCCCGUAAGGAAUG [G6U C46U C66A C71U] | -0.00198

Row | Variant | yeast fitness (ln)
20 | GUUCCUUUGGCGUAAUGGUAACGCGUCUCCCUCCUAAGGAGAAGACUGCGGGUUCGAGUCCCGUAAGGGGUG [G6U C66A A69G A70G C71U] | -0.402
21 | GUUCCUUUGGCGUAAUGGUAACGCGUCUCCCUCCUAAGGAGAAGAUUGCGGGUUCGAGUCCCGUAAGGGACG [G6U C46U C66A A69G] | -0.0364
22 | GUUCCUUUGGCGUAAUGGUAACGCGUCUCCCUCCUAAGGAGAAGAUUGCGGGUUCGAGUCCCGUAUGGAGCG [G6U C46U C66U A70G] | -0.153
23 | GUUCCUUUGGCGUAAUGGUAACGCGUCUCCCUCCUAAGGAGAAGAUUGCGGGUUCGAGUCCCGUAUGGAUCG [G6U C46U C66U A70U] | -0.297
24 | GUUCCGUUGGCGUAAUGGUAACGCGUUUCCCUCCUAAGGAGACGACUGCGGGUUCGAGUCCCGUACGGGACG [C27U A43C A69G] | -0.0699
25 | GUUCCUUUGGCGUAAUGGUAACGCGUCUCCCUCCUAAGGAGAAGAUUGCGGGUUCGAGUCCCGUAUGGGAUG [G6U C46U C66U A69G C71U] | -0.594
26 | GUUCCUUUGGCGUAAUGGUAACGCGUCUCCCUCCUAAGGAGAAGACUGCGGGUUCGAGUCCCGUAAGGGAUG [G6U C66A A69G C71U] | -0.0488
27 | GUUCCUUUGGCGUAAUGGUAACGCGUCUCCCUCCUAAGGAGAAGAUUGCGGGUUCGAGUCCCGUACGGAUUG [G6U C46U A70U C71U] | -0.189
28 | GUUCCUUUGGCGUAAUGGUAACGCGUCUCCCUCCUAAGGAGAAGAUUGCGGGUUCGAGUCCCGUACGGAGCG [G6U C46U A70G] | -0.284
29 | GUUCCUUUGGCGUAAUGGUAACGCGUCUCCCUCCUAAGGAGAAGAUUGCGGGUUCGAGUCCCGUACGGAUCG [G6U C46U A70U] | -0.161
30 | GUUCCUUUGGCGUAAUGGUAACGCGUCUCCCUCCUAAGGAGAAGAUUGCGGGUUCGAGUCCCGUAAGGGGUG [G6U C46U C66A A69G A70G C71U] | -0.414
31 | GUUCCUUUGGCGUAAUGGUAACGCGUCUCCCUCCUAAGGAGAAGACUGCGGGUUCGAGUCCCGUAAGGAUCG [G6U C66A A70U] | -0.0008
32 | GUUCCUUUGGCGUAAUGGUAACGCGUCUCCCUCCUAAGGAGAAGACUGCGGGUUCGAGUCCCGUAAGGAGCG [G6U C66A A70G] | -0.0102
33 | GUUCCUUUGGCGUAAUGGUAACGCGUCUCCCUCCUAAGGAGAAGACUGCGGGUUCGAGUCCCGUAUGGGAUG [G6U C66U A69G C71U] | -0.374
34 | GUUCCUUUGGCGUAAUGGUAACGCGUCUCCCUCCUAAGGAGAAGAUUGCGGGUUCGAGUCCCGUAUGGGUUG [G6U C46U C66U A69G A70U C71U] | -0.434
35 | GUUCCUUUGGCGUAAUGGUAACGCGUCUCCCUCCUAAGGAGAAGACUGCGGGUUCGAGUCCCGUAAGGGGCG [G6U C66A A69G A70G] | -0.0205
36 | GUUCCUUUGGCGUAAUGGUAACGCGUCUCCCUCCUAAGGAGAAGACUGCGGGUUCGAGUCCCGUAAGGGUCG [G6U C66A A69G A70U] | -0.291
37 | GUUCCUUUGGCGUAAUGGUAACGCGUCUCCCUCCUAAGGAGAAGACUGCGGGUUCGAGUCCCGUAAGGAGUG [G6U C66A A70G C71U] | -0.233
38 | GUUCCUUUGGCGUAAUGGUAACGCGUUUCCCUCCUAAGGAGAAGACUGCGGGUUCGAGUCCCGUAUGGAAUG [G6U C27U C66U C71U] | -0.256
